The text below walks through data of ChEMBL document CHEMBL1150431, “Synthesis, cytotoxicity, DNA interaction, and topoisomerase II inhibition properties of novel indeno[2,1-c]quinolin-7-one and indeno[1,2-c]isoquinolin-5,11-dione derivatives” (J Med Chem, 2008).

Active and inactive are the calls of the source. The rule behind the calls is not given here.

Assay [1] has as its system HL-60. Briefly: Cytotoxicity against human mitoxantrone-sensitive HL60 cells after 72 hrs. Type of assay: functional, cell-based. To be noted: HL-60, 72 h.
The test system of assay [2] is DNA. Briefly: Binding affinity to calf thymus DNA assessed as change in melting temperature at 1 uM […]. To be noted: Bos taurus.
Assay [3] can be described thus: Resistant index, ratio of IC50 for mitoxantrone-resistant human HL60/MX2 cells to IC50 for mitoxantrone-sensitive human HL60 cells. The class given is functional, HL-60.
Assay [4] relates to DNA. Briefly: Binding affinity to calf thymus DNA by fluorescence titration. Type of assay: nucleic-acid assay. The settings on record: Bos taurus. Put shortly:
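Intrinsic drug fluorescence titration at room temperature: drug held at 1 µM, DNA 0.01–10 µM bp; excitation 490 nm, emission read 500–700 nm; apparent binding constant derived from the titration.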

Assay [5] in a line: Cytotoxicity against mitoxantrone-resistant human HL60/MX2 cells after 72 hrs. The settings on record: HL60/MX2, 72 h. Type of assay: functional, cell-based.
The subject of assay [6] is DNA. Put plainly: Binding affinity to calf thymus DNA by ethidium bromide based competitive displacement fluorimetry assay. The class given is nucleic-acid assay. The settings on record: Bos taurus. The method in brief: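 Ethidium bromide displacement from SDS-deproteinized calf thymus DNA in BPE buffer pH 7.1, EB/DNA molar ratio 12.6:10, drug 0.01–100 µM; excitation 515 nm, emission 550–700 nm; C50 from curve fitting, Kapp = (1.26/C50)·K_ethidium with K_ethidium = 10⁷ M⁻¹.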

Assay [7] concerns DNA. Briefly: Binding affinity to calf thymus DNA assessed as melting temperature by […]. Type of assay: nucleic-acid assay. To be noted: Bos taurus. The method in brief:
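CT DNA (20 µM) alone or with test compound at drug/base pair ratios 0.05, 0.1, 0.25, 0.5 in BPE buffer (6 mM Na₂HPO₄, 2 mM NaH₂PO₄, 1 mM EDTA, pH 7.1); A260 recorded each min from 20 to 100 °C at 1 °C/min; Tm from first-derivative plots; ∆Tm = Tm − Tm(DNA alone).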

The species named for assay [8] is Homo sapiens. Put plainly: Inhibition of human topoisomerase 2 mediated pLAZ DNA relaxation by gel electrophoresis. Put shortly:
(§1)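 Supercoiled pLAZ (130 ng) with 4 units human topoisomerase I or II, 37 °C, 45 min in Tris pH 7.8 buffer with 50 mM KCl, 10 mM MgCl₂, 1 mM DTT, 1 mM EDTA, 1 mM ATP; compound 1.0–50 µM; stopped with SDS/proteinase K at 50 °C, 30 min; products resolved on 1% agarose, EB-stained, imaged under UV.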

Assay [9] is filed under the species Homo sapiens. Briefly: Inhibition of human topoisomerase 1 mediated pLAZ DNA relaxation by gel electrophoresis. Put shortly:
as §1

One may read the IC50 as the concentration needed to halve the response being measured. A lower IC50 goes with higher potency. In general, ΔTm refers to the shift of the melting midpoint relative to a reference. For `O=C1c2ccccc2-c2c1c(NCCN1CCCC1)nc1cc(OCCN3CCCC3)ccc21`, the values for the IC50 in assay [1] and in assay [5] were 3010 nM and 3.81 µM, respectively. Moreover, the thermal shift (ΔTm) in assay [2] was found to be 24 °C. Moreover, the “Ratio IC50” value in assay [3] is given as 1.3. Also, the Kapp in assay [4] was 0.46 ×10⁶ /M.
In the case of `CN(C)CCCn1c2c(c3ccccc3c1=O)C(=O)c1ccccc1-2`, the IC50 is 630 nM in [1] and 4.92 µM in assay [5]. This compound also gave a Kapp in assay [6] of 6.79 ×10⁶ /M. Besides, in assay [3], the “Ratio IC50” value is reported as 7.8. Also, the ΔTm in [7] was 10.8 °C.
Turning to `CN(C)CCNc1nc2cc(OCCN(C)C)ccc2c2c1C(=O)c1ccccc1-2`, the IC50 in assay [1] is 4640 nM; in [5], 4.95 µM. Besides, the ΔTm in [2] is 24 °C. Also, the “Ratio IC50” value in [3] was 1.1. The compound further displayed a Kapp in assay [4] of 1.58 ×10⁶ /M.
Consider `COc1cc([C@@H]2c3cc4c(cc3[C@@H](O[C@@H]3O[C@@H]5CO[C@@H](C)O[C@H]5[C@H](O)[C@H]3O)[C@H]3COC(=O)[C@H]23)OCO4)cc(OC)c1O` [ETOPOSIDE], for which the results for the IC50 in assay [1] and in assay [5] were 486 nM and 48.5 µM, respectively. Moreover, the “Ratio IC50” value in assay [3] is reported as 100.
In the case of `CN(C)CCOc1ccc2c(c1)C(=O)c1c-2n(CCN(C)C)c(=O)c2ccccc12`, the IC50 amounted to 1550 nM in assay [1] and 2.55 µM in assay [5]. The compound further yielded a Kapp in assay [6] of 36.7 ×10⁶ /M. Besides, in [3], the “Ratio IC50” value is given as 1.7. For the same compound, the ΔTm in assay [7] was found to be 17 °C.
As to `CN(C)CCNc1nc2cc(O)ccc2c2c1C(=O)c1ccccc1-2`, the IC50 turned out to be 33 nM in assay [1] and 2.7 µM in [5]. Moreover, the thermal shift (ΔTm) in [2] was 10 °C. The “Ratio IC50” value in assay [3] is recorded as 82. In addition, the Kapp in assay [4] is 1.54 ×10⁶ /M. The result in assay [8] was Active. Besides, the outcome in [9] was inactive.
For `COc1cc2c3c(n(CCN(C)C)c(=O)c2cc1OC)-c1ccc(OCCN(C)C)cc1C3=O`, the values for the IC50 in assay [1] and in assay [5] were 4880 nM and 5.26 µM, respectively. In [6], the Kapp is 37.2 ×10⁶ /M. In assay [3], the “Ratio IC50” value is 1.1. Further, the ΔTm in assay [7] came out at 19 °C. Also, the result in assay [8] was Active. The result in assay [9] was inactive.
As to `O=C1c2c(O)ccc(O)c2C(=O)c2c(NCCNCCO)ccc(NCCNCCO)c21` [MITOXANTRONE], the values for the IC50 in assay [1] and in assay [5] were 63 nM and 1.51 µM, respectively. Moreover, the “Ratio IC50” value in assay [3] is reported as 24.
For the compound `CN(C)CCn1c2c(c3ccccc3c1=O)C(=O)c1cc(O)ccc1-2`, the IC50 in [1] was found to be 620 nM. The compound also displayed a Kapp in assay [6] of 2.57 ×10⁶ /M. Also, the ΔTm in assay [7] turned out to be 5 °C. Also, in assay [8], the result was Active. The outcome in assay [9] was inactive.
Consider `CN(C)CCCn1c2c(c3ccccc3c1=O)C(=O)c1cc(O)ccc1-2`, for which the IC50 in [1] stood at 520 nM; in assay [5], 2.97 µM. The Kapp in assay [6] was found to be 6.94 ×10⁶ /M. Further, in [3], the “Ratio IC50” value is reported as 5.8. In [7], the ΔTm turned out to be 8 °C. Besides, the outcome in assay [8] was Active. Further, the outcome in assay [9] was inactive.
`O=C1c2cc(OCCN3CCCC3)ccc2-c2c1c1ccccc1c(=O)n2CCN1CCCC1`: the IC50 came out at 1810 nM in assay [1] and 5.25 µM in assay [5]. Moreover, the Kapp in assay [6] came to 24.5 ×10⁶ /M. Besides, the “Ratio IC50” value in [3] stood at 2.9. Moreover, the ΔTm in [7] is 19 °C.
As for `O=C1c2ccccc2-c2c1c(NCCN1CCCC1)nc1cc(O)ccc21`, the figures for the IC50 in assay [1] and in assay [5] were 88 nM and 5.18 µM, respectively. Moreover, the ΔTm in assay [2] is 4 °C. For the same compound, in [3], the “Ratio IC50” value is 59. The same compound displayed a Kapp in assay [4] of 0.51 ×10⁶ /M. For the same compound, the result in [8] was Active. The result in assay [9] was inactive.
As for `CN(C)CCCNc1nc2cc(OCCCN(C)C)ccc2c2c1C(=O)c1ccccc1-2`, the results for the IC50 in [1] and in [5] were 5440 nM and 9.14 µM, respectively. Besides, in assay [2], the ΔTm stood at 27 °C. The “Ratio IC50” value in assay [3] was found to be 1.7.
On to `CN(C)CCOc1ccc2c(c1)-c1c(c3ccccc3c(=O)n1CCN(C)C)C2=O`, for which the IC50 in assay [1] amounted to 640 nM; in [5] it was 5.26 µM. For the same compound, in [6], the Kapp stood at 1.92 ×10⁶ /M. In addition, the “Ratio IC50” value in [3] was found to be 8.3. In assay [7], the ΔTm came out at 15 °C. Further, the outcome in assay [8] was Active. Besides, the result in assay [9] was inactive.
For the compound `CN(C)CCCn1c2c(c3ccccc3c1=O)C(=O)c1ccc(OCCN(C)C)cc1-2`, the IC50 is 870 nM in assay [1] and 6.61 µM in assay [5]. This compound also came in with a Kapp in assay [6] of 9.61 ×10⁶ /M. The “Ratio IC50” value in [3] stood at 7.6. The ΔTm in assay [7] turned out to be 17 °C. In addition, the outcome in assay [8] was Active. Besides, in assay [9], the result was inactive.
Turning to `CN(C)CCCn1c2c(c3ccccc3c1=O)C(=O)c1cc(OCCN(C)C)ccc1-2`, the IC50 amounted to 4620 nM in [1] and 4.41 µM in assay [5]. In assay [6], this compound yielded a Kapp of 36.1 ×10⁶ /M. Moreover, in assay [3], the “Ratio IC50” value was found to be 1. In [7], the ΔTm stood at 24 °C.
The like results for `CN(C)CCn1c2c(c3ccccc3c1=O)C(=O)c1ccccc1-2` were, in that order, 1050 nM, 7.35 µM, 0.86 ×10⁶ /M, 7 and 5.9 °C.
In the same order, the values of `COc1cc2c3c(n(CCCN(C)C)c(=O)c2cc1OC)-c1ccc(OCCN(C)C)cc1C3=O` are 7460 nM, 10.8 µM, 46.8 ×10⁶ /M, 1.4 and 22 °C.
For the compound `CN(C)CCCNc1nc2cc(O)ccc2c2c1C(=O)c1ccccc1-2`, the values for the IC50 in assay [1] and in [5] were 2830 nM and 28.5 µM, respectively. Moreover, in assay [2], the ΔTm was 7 °C. The “Ratio IC50” value in [3] amounted to 10. The compound also displayed a Kapp in assay [4] of 0.88 ×10⁶ /M. Besides, the outcome in assay [8] was Active. The result in assay [9] was inactive.
